# Bioassay records from PubChem.
# The list is not random: actives were taken first. Their share in the collection is about 1.5%.
# NS3 helicase inh – inhibitors of Hepatitis C virus NS3 helicase; AID 1800; inhibition, % at 10.9 µM; NS3 helicase DNA unwinding, Cy5 molecular beacon fluorescence; 290,000 tested, 0.56% active;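 active = inhibition above the mean of all tested compounds plus 3 SD, set per campaign, cut at about 35% in these data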
#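 Assay system: hepatitis C virus NS3 helicase domain fragment enzyme. Also added: annealed dual-labelled DNA beacon duplex, ATP-started. Timing: 1 h reaction at 25 °C, ATP-initiated. Technique: Cy5 fluorescence at 0 and 60 min, beacon hairpin quenching. Evaluation: % inhibition of unwinding. Replication: one well per compound.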
# Casp6 inh – inhibitors of human caspase-6 | P55212 | purified caspase-6, Z-VEID-R110 cleavage fluorescence | inhibition, % at 12.5 µM | 350,000 tested, 0.53% active;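 active = mean inhibition across replicates at least about 35%, with every replicate also reaching that limit, limit read from the data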
# Target sequence (P55212 24-179 limits assumed): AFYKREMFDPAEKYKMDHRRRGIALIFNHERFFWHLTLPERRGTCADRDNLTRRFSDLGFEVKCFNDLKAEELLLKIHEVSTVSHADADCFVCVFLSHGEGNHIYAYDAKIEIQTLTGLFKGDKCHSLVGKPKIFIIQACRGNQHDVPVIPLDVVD
# Target sequence (P55212 194-293 limits assumed): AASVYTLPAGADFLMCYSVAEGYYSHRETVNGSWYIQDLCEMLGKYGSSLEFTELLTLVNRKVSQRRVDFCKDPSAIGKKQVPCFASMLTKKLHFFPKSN
# DNMT1 inh – inhibitors of human DNMT1; P26358; DNMT1 molecular beacon, Hinp1I cleavage, fluorescence; inhibition (reported as % activation of signal), % at 10 µM; 360,000 tested, 0.83% active; AID 588458
# NSD2 HMT inh – NSD2 (human) methyltransferase inhibition. AID 743445. inhibition, % at 12.5 µM. O96028. 310,000 tested, 0.54% active. NSD2 peptide methylation, AlphaScreen, 120 min
# Alpha artifact – AlphaScreen assay artifact in NSD2 counter-screen. shares compounds with NSD2 HMT inh. AlphaScreen artifact counterscreen, preloaded methylated H4 peptide. AC35, µM (highest dose often 10 µM). 1,500 tested, 9.4% active; call rule not given here
# A number is an active result; n = inactive; x = not tested or not shown. Cut-off read from the data, not from the text of the source, unless noted: active = inhibition above about 50%; inactive = the rest.
SMILES,NS3 helicase inh,Casp6 inh,DNMT1 inh,NSD2 HMT inh,Alpha artifact
O=C(OCc1ccc([N+](=O)[O-])cc1)c1cc(=O)c2ccccc2o1,n,n,n,115,n
O=C(C[C@H]1CC[C@H](NS(=O)(=O)c2ccc(F)cc2)[C@H](CO)O1)NCc1ccccc1F,x,n,x,x,x
O=C(NNS(=O)(=O)c1ccc(F)cc1F)c1csc(-c2cccnc2)n1,n,n,n,54.2,n
CC(C)c1cn(CC[C@H]2CC[C@H](NC(=O)C3CCOCC3)[C@H](CO)O2)nn1,x,n,x,x,x
C[C@H]1CN([C@@H](C)CO)C(=O)c2cc(N(C)C)ccc2O[C@@H]1CN(C)S(C)(=O)=O,x,n,x,x,x
CC1CN(c2nc3c(c(=O)n(Cc4ccc(Cl)cc4)c(=O)n3C)n2C)CC(C)O1 (stereo not drawn),n,n,n,116,n
CC(NC(=O)c1noc2c1CCCC2)c1ccccc1 (stereo not drawn),n,x,n,x,x
O=C(c1ccccc1F)N(Cc1cccs1)C1CCS(=O)(=O)C1 (stereo not drawn),n,n,n,84.9,n
CCOc1cc(NC(=O)c2ccccn2)c(OCC)cc1NC(=O)c1ccccc1,n,n,n,n,x
O=S(=O)(c1ccc2c(c1)nc1n2CCC1)N1CCOCC1,n,x,n,91.7,n
c1ccc(Nc2nc(-c3ccccc3)nc3ccccc23)cc1,n,n,n,n,x
O=C(C[C@H]1CC[C@H](NC(=O)Nc2ccccc2F)[C@H](CO)O1)NCc1ccc(F)cc1,x,n,x,x,x
O=C(COc1ccc(S(=O)(=O)N2CCCC2)cc1)Nc1ccc(F)cc1,n,n,n,68.1,n
COc1ccc(C2/C(=C(\O)c3cccc(OC)c3)C(=O)C(=O)N2c2ccccn2)cc1 (stereo not drawn),n,n,n,116.3,n
O=C(CCN1CCOCC1)NCC1COc2ccccc2O1 (stereo not drawn),n,x,n,56.3,n
CCn1cnc2c1c(=O)n(CC(=O)O)c(=O)n2Cc1ccccc1,n,n,n,113.0,n
O=C(O)c1cccc(-n2cccc2/C=C2/NC(=O)N(c3ccc(Cl)cc3)C2=O)c1,n,84.2,86.7,140.7,2.15µM
Cc1ccc(S(=O)(=O)NCc2cccnc2)cc1C,n,n,n,n,x
CO[C@H]1CN(C)C(=O)c2cc(NS(C)(=O)=O)ccc2OC[C@H](C)N(C(=O)CN(C)C)C[C@@H]1C,x,n,x,x,x
CO[C@H]1CN(C)C(=O)c2cc(NC(=O)c3ccc4c(c3)OCO4)ccc2OC[C@@H](C)NC[C@@H]1C,x,n,x,x,x
O=C(c1cccc(F)c1)N1CCN(Cc2ccc3c(c2)OCO3)CC1,n,n,n,n,x
C/C(CC(=O)NCCCN1CCOCC1)=N\NC(=O)COc1ccc(Cl)cc1,n,x,n,65.2,n
O=C(Nc1ccc(Br)cc1)c1ccc(-n2cnnn2)cc1,n,n,n,105.0,n
Cc1ccc(-n2nc(C(=O)N3CCOCC3)cc2-c2ccc(Cl)cc2)cc1,n,x,n,n,x
O=C1C2C3C=CC(C3)C2C(=O)N1/N=C/c1ccc(-c2ccccc2[N+](=O)[O-])o1 (stereo not drawn),n,x,n,n,x
SMILES,NS3 helicase inh,Casp6 inh,DNMT1 inh,NSD2 HMT inh,Alpha artifact
CCn1cc(/C=N\NC(=O)C2(C)CC2(Cl)Cl)c(C)n1 (stereo not drawn),n,x,n,63,n
O=C([C@H]1[C@H](CO)[C@H]2Cn3c(ccc(/C=C/c4ccccc4)c3=O)[C@H]2N1CC1CC1)N1CCOCC1,x,n,x,x,x
O=C(C=Cc1ccccc1)c1cc(Br)ccc1O,x,n,n,54,n
CCNc1ccccc(C(=O)/C=C/c2ccc3c(c2)OCO3)c1=O,n,x,n,66,n
CC(C)NC(=O)N[C@H]1CC[C@H](CCNS(=O)(=O)c2ccc(F)cc2)O[C@@H]1CO,x,n,x,x,x
Cc1cccc(OCCn2c(=S)[nH]c3ccccc32)c1,n,x,n,113,n
Cc1nnc(SCC2=C(C(=O)O)N3C(=O)C(NC(=O)Cc4ccccc4)C3SC2)s1 (stereo not drawn),x,n,n,n,x
C[C@@H]1CCCCO[C@H](CN(C)Cc2ccccc2)[C@@H](C)CN([C@@H](C)CO)C(=O)c2cc(NS(=O)(=O)c3ccc(F)cc3)ccc2O1,x,n,x,x,x
C/C(=N\NC(=O)c1nnn(-c2nonc2N)c1C)c1ccc(-c2ccccc2)cc1,n,n,n,98.8,n
O=C(Nc1nc(-c2ccccn2)cs1)c1cc2ccccc2o1,n,n,n,x,x
C[C@H]1CN([C@@H](C)CO)C(=O)c2cc(-c3cccc(F)c3)cnc2O[C@H]1CN(C)C(=O)Nc1cc(F)ccc1F,x,n,x,x,x
CC(C)N(Cc1ccccc1)C(=O)C1CCCN(c2ncnc3c2nc2n3CCCCC2)C1 (stereo not drawn),n,n,n,54,n
O=C([C@H]1[C@H](CO)[C@H]2Cn3c(ccc(-c4ccccc4)c3=O)[C@@H]1N2)N1CCCCC1,x,n,x,x,x
CCN(CC)CCCN(Cc1cc2cc3c(cc2[nH]c1=O)OCO3)C(=S)NCCCOC,n,n,n,74.9,n
Cn1c(N)c(C#N)c2c(c1=S)CSC(C)(C)C2,n,x,n,50.7,n
OC(COc1ccc2ccccc2c1Cl)CN1CCOCC1 (stereo not drawn),n,x,n,85.8,n
CO/N=C/c1ccc(N2CCN(C(=O)c3cccc(C(F)(F)F)c3)CC2)c([N+](=O)[O-])c1,n,n,n,n,x
COc1ccc(C(=O)Nc2ccc3c(c2)OC[C@H](C)NC[C@H](C)[C@@H](OC)CN(C)C3=O)cc1,x,n,x,x,x
CC(C)(C)[C@@H]1C=C(C(=O)N2CCCCCCC2)O[C@H](OCc2ccc(CO)cc2)C1,x,n,x,x,x
O=C(Oc1cccccc1=O)c1ccccc1,n,n,n,n,x
N#Cc1c(NC(=O)c2ccc(Br)o2)n(-c2ccccc2)c2nc3ccccc3nc12,n,45.6,51.2,177.2,n
O=C(N[C@@H]1CC[C@H](CCNS(=O)(=O)c2ccc(Cl)cc2)O[C@@H]1CO)c1cccnc1,x,n,x,x,x
Nc1nc(COC(=O)c2ccco2)nc(Nc2ccccc2)n1,x,n,n,53.2,n
COc1ccc(N/C=C2\CCc3ccccc3C2=O)cc1,n,n,n,95,n
O=C(O)[C@H]1[C@H](CO)[C@H]2Cn3c(ccc(/C=C/c4ccccc4)c3=O)[C@H]2N1Cc1ccc2c(c1)OCO2,x,n,x,x,x
CCN(CC)CCCN(Cc1cc2ccc(C)c(C)c2[nH]c1=O)C(=O)NC1CCCCC1,n,x,n,63.3,n
Cc1cc(C)cc(-n2c(N)c(C(=O)Nc3c(C)n(C)n(-c4ccccc4)c3=O)c3nc4ccccc4nc32)c1,n,x,n,n,x
C[C@@H]1CN([C@@H](C)CO)C(=O)c2cccc(NC(=O)C3CCCCC3)c2O[C@@H]1CN(C)C(=O)Nc1ccc(C(F)(F)F)cc1,x,n,x,x,x
O=C(CSc1nccn1-c1ccc(F)cc1)NCc1ccc(F)cc1,n,n,n,50.1,n
